Data from ChEMBL document CHEMBL3286182, “4-aminoquinolone piperidine amides: noncovalent inhibitors of DprE1 with long residence time and potent antimycobacterial activity” (J Med Chem, 2014).
Activity calls are given as the source filed them.

Key:
Haemophilus influenzae [1] = test: Antimicrobial activity against Haemophilus influenzae ARC158 at 100 uM; type: functional, organism-based
Method in brief: (§1)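 Nonmycobacterial panel of Candida albicans, Gram-negative and Gram-positive pathogens.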

Streptococcus pneumoniae = test: Antimicrobial activity against Streptococcus pneumoniae ARC548 at 100 uM; type: functional, organism-based; method in brief: as §1
Pseudomonas aeruginosa [2] = test: Antimicrobial activity against Pseudomonas aeruginosa ARC546 at 100 uM; type: functional, organism-based; method in brief: as §1
[3] = test system: Mycobacterium tuberculosis; test: Antimycobacterial activity against Mycobacterium tuberculosis H37Rv under hypoxic condition after 6 days by resazurin assay; type: functional
[4] = test system: Mycolicibacterium smegmatis; test: Antimicrobial activity against Mycobacterium smegmatis mc2155 at 100 uM; type: functional, organism-based; settings: str. MC2 155
Escherichia coli [5] = test: Antimicrobial activity against Escherichia coli ARC523 at 100 uM; type: functional, organism-based; method in brief: as §1
[6] = Inhibition of Mycobacterium smegmatis recombinant DprE1 using farnesylphosphoryl-beta-D-ribofuranose as substrate assessed as conversion of amplex red to resorufin after 30 mins; design: species or system Mycolicibacterium smegmatis
Method in brief: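 Msm DprE1 (thioredoxin-6His fusion of Msm Rv3790) at 75 nM, preincubated 30 min with 10 μM FAD. Buffer: 50 mM glycylglycine pH 8.5, 200 mM potassium glutamate, 0.002% Brij-35, 2% DMSO, 25 °C. Started with 300 μM farnesylphosphoryl-β-D-ribofuranose, 0.01 mg/mL HRP and 50 μM Amplex Red.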

Staphylococcus aureus = test: Antimicrobial activity against Staphylococcus aureus ARC517 at 100 uM; type: functional, organism-based; method in brief: as §1
Candida albicans = test: Antimicrobial activity against Candida albicans ARC527 at 100 uM; type: functional, organism-based; method in brief: as §1
Haemophilus influenzae [7] = test: Antimicrobial activity against Haemophilus influenzae ARC446 at 100 uM; type: functional, organism-based; method in brief: as §1
Klebsiella pneumoniae = test: Antimicrobial activity against Klebsiella pneumoniae ARC1865 at 100 uM; type: functional, organism-based; method in brief: as §1
Escherichia coli [8] = test: Antimicrobial activity against Escherichia coli ARC524 at 100 uM; type: functional, organism-based; method in brief: as §1
[9] = test system: Mycolicibacterium smegmatis; test: Antimicrobial activity against Mycobacterium smegmatis ATCC 607 at 100 uM; type: functional, organism-based
Pseudomonas aeruginosa [10] = test: Antimicrobial activity against Pseudomonas aeruginosa ARC545 at 100 uM; type: functional, organism-based; method in brief: as §1
[11] = test system: Mycobacterium tuberculosis; test: Antimycobacterial activity against Mycobacterium tuberculosis H37Rv after 5 days by standard microdilution method; type: functional; settings: 120 h
[12] = test system: Mycobacterium tuberculosis; test: Antimycobacterial activity against Mycobacterium tuberculosis over expressing TopA after 5 days by standard microdilution method; type: functional; settings: 120 h
[13] = test system: Mycobacterium tuberculosis; test: Antimycobacterial activity against Mycobacterium tuberculosis over expressing DprE1 after 5 days by standard microdilution method; type: functional; settings: 120 h
[14] = test system: Mycobacterium tuberculosis; test: Antimycobacterial activity against Mycobacterium tuberculosis over expressing InhA after 5 days by standard microdilution method; type: functional; settings: 120 h
[15] = test system: Mycobacterium tuberculosis; test: Antimycobacterial activity against Mycobacterium tuberculosis over expressing PimA after 5 days by standard microdilution method; type: functional; settings: 120 h

Cc1onc(C(=O)N2CCC(Nc3cc(=O)[nH]c4ccc(F)cc34)CC2)c1C
< 6 nM: IC50 [6]
inactive: Activity (Haemophilus influenzae [1]) | Activity (Streptococcus pneumoniae) | Activity (Pseudomonas aeruginosa [2]) | Activity [3] | Activity [4] | Activity (Escherichia coli [5]) | Activity (Staphylococcus aureus) | Activity (Candida albicans) | Activity (Haemophilus influenzae [7]) | Activity (Klebsiella pneumoniae) | Activity (Escherichia coli [8]) | Activity [9] | Activity (Pseudomonas aeruginosa [10])
6.2 µM: MIC [11]

Cc1c(C(=O)N2CCC(Nc3cc(=O)[nH]c4ccccc34)CC2)cnn1C
inactive: Activity (Haemophilus influenzae [1]) | Activity (Streptococcus pneumoniae) | Activity (Pseudomonas aeruginosa [2]) | Activity [3] | Activity [4] | Activity (Escherichia coli [5]) | Activity (Staphylococcus aureus) | Activity (Candida albicans) | Activity (Haemophilus influenzae [7]) | Activity (Klebsiella pneumoniae) | Activity (Escherichia coli [8]) | Activity [9] | Activity (Pseudomonas aeruginosa [10])
210 nM: IC50 [6]
6.2 µM: MIC [11]

CO[C@H]1/C=C/O[C@@]2(C)Oc3c(C)c(O)c4c(O)c(c(/C=N/N5CCN(C)CC5)c(O)c4c3C2=O)NC(=O)/C(C)=C\C=C\[C@H](C)[C@H](O)[C@@H](C)[C@@H](O)[C@@H](C)[C@H](OC(C)=O)[C@@H]1C [RIFAMPIN]
0.004 µM: MIC [15]
0.01 µM: MIC [13] | MIC [11] | MIC [14]
0.03 µM: MIC [12]

CCn1ncc(C(=O)N2CCC(Nc3cc(=O)[nH]c4ccc(F)cc34)CC2)c1Cl
inactive: Activity (Haemophilus influenzae [1]) | Activity (Streptococcus pneumoniae) | Activity (Pseudomonas aeruginosa [2]) | Activity [3] | Activity [4] | Activity (Escherichia coli [5]) | Activity (Staphylococcus aureus) | Activity (Candida albicans) | Activity (Haemophilus influenzae [7]) | Activity (Klebsiella pneumoniae) | Activity (Escherichia coli [8]) | Activity [9] | Activity (Pseudomonas aeruginosa [10])
45 nM: IC50 [6]
12.5 µM: MIC [11]

CC(C)n1ncc(C(=O)N2CCC(Nc3cc(=O)[nH]c4ccccc34)CC2)c1Cl
100 µM: MIC [11]
inactive: Activity (Haemophilus influenzae [1]) | Activity (Streptococcus pneumoniae) | Activity (Pseudomonas aeruginosa [2]) | Activity [3] | Activity [4] | Activity (Escherichia coli [5]) | Activity (Staphylococcus aureus) | Activity (Candida albicans) | Activity (Haemophilus influenzae [7]) | Activity (Klebsiella pneumoniae) | Activity (Escherichia coli [8]) | Activity [9] | Activity (Pseudomonas aeruginosa [10])
7000 nM: IC50 [6]

Cn1ncc(C(=O)N2CCC(Nc3cc(=O)[nH]c4c(F)c(F)ccc34)CC2)c1Cl
inactive: Activity (Haemophilus influenzae [1]) | Activity (Streptococcus pneumoniae) | Activity (Pseudomonas aeruginosa [2]) | Activity [3] | Activity [4] | Activity (Escherichia coli [5]) | Activity (Staphylococcus aureus) | Activity (Candida albicans) | Activity (Haemophilus influenzae [7]) | Activity (Klebsiella pneumoniae) | Activity (Escherichia coli [8]) | Activity [9] | Activity (Pseudomonas aeruginosa [10])
9 nM: IC50 [6]
1.6 µM: MIC [11]

NNC(=O)c1ccncc1 [ISONIAZID]
0.45 µM: MIC [12] | MIC [11]
0.22 µM: MIC [13] | MIC [15]
> 7.25 µM: MIC [14]
